As usually defined, the EC50 is the concentration at which the effect is half-maximal. One may read the microsomal CLint as the capacity of the preparation to metabolise the compound, expressed as a volume cleared per time. What is called Vd is a proportionality between amount in the body and measured concentration, not a real space. In general, bioavailability refers to dose-corrected exposure relative to a reference, in per cent. In general, half-life refers to how long it takes for the measured level to halve. A high value points to slow decline. Usually clearance stands for a measure of how efficiently the substance is removed, as volume per time. The low end stands for a low capacity for elimination, the high end for a high capacity for elimination. The Ki is a dissociation constant, usually derived from enzyme kinetics or from competition with a known ligand. A high value points to a looser hold on the target.

Molecules are shown by their SMILES.

The target of data set [1] is Metabotropic glutamate receptor 5 (Homo sapiens, UniProt P41594). Description: Positive allosteric modulation of human mGluR5 expressed in HEK293 cells assessed as Ca2+ influx by FLIPR assay. Type of data set: functional, cell-based. The procedure, abridged:
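HEK293 cells stably expressing human mGluR5 d isoform, plated the day before at 25,000 cells/well in DMEM with 10% dialyzed FBS. Loaded 1 h at 37 °C with 4.3 uM Fluo-4 AM in HBSS/20 mM HEPES/1 mM probenecid, pH 7.4, then washed. Eleven-concentration series added, agonist read 1 min; after 15 min, EC20 L-glutamate (final 200-300 nM) added, Ca2+ read 1 min.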

Data set [2] can be described thus: Intrinsic clearance in human liver microsome assessed as per mg of protein. Particulars: liver microsomes. Type of data set: ADME. (Liver microsomes are vesicles of endoplasmic reticulum, rich in cytochrome P450 enzymes.)
A short description of data set [3]: Volume of distribution in dog. The conditions noted are these: in vivo. Type of data set: ADME, organism-based, Canis lupus familiaris.
The nature of data set [4]: Oral bioavailability in rat. Type of data set: ADME, organism-based. The conditions noted are these: in vivo.
Data set [5] in a line: Half life in dog. Particulars: in vivo. Type of data set: ADME, organism-based, Canis lupus familiaris.
A short description of data set [6]: Oral bioavailability in dog. Particulars: in vivo. Format: ADME, organism-based, Canis lupus familiaris.
The nature of data set [7]: Volume of distribution in rat. Particulars: in vivo. Type of data set: ADME, organism-based.
A short description of data set [8]: Half life in rat. The conditions noted are these: in vivo. Format: ADME, organism-based.
Data set [9] in a line: Clearance in rat plasma. Format: ADME, organism-based.
The nature of data set [10]: Clearance in dog plasma. Type of data set: ADME, organism-based, Canis lupus familiaris.
Data set [11] in a line: Ratio of drug level in brain to plasma in rat. Type of data set: ADME, organism-based. Particulars: brain and plasma, read-out: BPR.
The target in data set [12] is Metabotropic glutamate receptor 5 (Rattus norvegicus) (UniProt P31424). The data set can be described thus: Displacement of [3H]-MPEP from rat mGluR5. (In general: Displacement assays read how much labelled ligand stays bound in the presence of the test substance.)
Sequence of Metabotropic glutamate receptor 5 (Rattus norvegicus) (P31424 whole entry, looked up): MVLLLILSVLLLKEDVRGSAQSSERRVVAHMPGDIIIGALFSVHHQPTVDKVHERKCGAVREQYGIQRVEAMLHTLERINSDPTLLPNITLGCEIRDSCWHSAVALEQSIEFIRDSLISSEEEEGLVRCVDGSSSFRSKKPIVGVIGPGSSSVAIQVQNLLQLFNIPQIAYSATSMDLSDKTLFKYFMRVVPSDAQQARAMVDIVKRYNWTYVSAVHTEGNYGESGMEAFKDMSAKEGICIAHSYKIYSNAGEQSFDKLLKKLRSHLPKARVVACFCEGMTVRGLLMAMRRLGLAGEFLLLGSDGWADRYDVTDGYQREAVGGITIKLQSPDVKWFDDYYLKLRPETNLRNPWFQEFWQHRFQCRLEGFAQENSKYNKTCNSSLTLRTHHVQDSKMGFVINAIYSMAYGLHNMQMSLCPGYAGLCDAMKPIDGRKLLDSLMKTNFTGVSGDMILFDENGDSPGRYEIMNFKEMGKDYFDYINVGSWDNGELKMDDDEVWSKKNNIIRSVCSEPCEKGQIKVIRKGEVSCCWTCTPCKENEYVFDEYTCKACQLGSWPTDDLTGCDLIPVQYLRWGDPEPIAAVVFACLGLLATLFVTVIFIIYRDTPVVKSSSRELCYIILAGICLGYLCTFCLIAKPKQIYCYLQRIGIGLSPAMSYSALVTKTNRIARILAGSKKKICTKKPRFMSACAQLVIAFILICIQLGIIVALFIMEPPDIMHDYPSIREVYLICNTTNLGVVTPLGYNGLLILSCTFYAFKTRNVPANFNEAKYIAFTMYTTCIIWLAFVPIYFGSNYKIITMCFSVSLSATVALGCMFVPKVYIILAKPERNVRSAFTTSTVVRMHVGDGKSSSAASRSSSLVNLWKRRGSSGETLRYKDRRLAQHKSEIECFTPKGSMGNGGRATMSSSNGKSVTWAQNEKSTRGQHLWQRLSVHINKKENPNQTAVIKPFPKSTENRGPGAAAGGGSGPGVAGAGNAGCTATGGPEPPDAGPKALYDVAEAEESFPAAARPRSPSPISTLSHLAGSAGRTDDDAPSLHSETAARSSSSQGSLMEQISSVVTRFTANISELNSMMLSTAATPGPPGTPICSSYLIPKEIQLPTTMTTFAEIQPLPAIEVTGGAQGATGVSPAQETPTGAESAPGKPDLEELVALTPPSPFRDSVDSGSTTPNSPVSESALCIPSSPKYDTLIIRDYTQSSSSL

Sequence of Metabotropic glutamate receptor 5 (P41594 whole entry, canonical isoform): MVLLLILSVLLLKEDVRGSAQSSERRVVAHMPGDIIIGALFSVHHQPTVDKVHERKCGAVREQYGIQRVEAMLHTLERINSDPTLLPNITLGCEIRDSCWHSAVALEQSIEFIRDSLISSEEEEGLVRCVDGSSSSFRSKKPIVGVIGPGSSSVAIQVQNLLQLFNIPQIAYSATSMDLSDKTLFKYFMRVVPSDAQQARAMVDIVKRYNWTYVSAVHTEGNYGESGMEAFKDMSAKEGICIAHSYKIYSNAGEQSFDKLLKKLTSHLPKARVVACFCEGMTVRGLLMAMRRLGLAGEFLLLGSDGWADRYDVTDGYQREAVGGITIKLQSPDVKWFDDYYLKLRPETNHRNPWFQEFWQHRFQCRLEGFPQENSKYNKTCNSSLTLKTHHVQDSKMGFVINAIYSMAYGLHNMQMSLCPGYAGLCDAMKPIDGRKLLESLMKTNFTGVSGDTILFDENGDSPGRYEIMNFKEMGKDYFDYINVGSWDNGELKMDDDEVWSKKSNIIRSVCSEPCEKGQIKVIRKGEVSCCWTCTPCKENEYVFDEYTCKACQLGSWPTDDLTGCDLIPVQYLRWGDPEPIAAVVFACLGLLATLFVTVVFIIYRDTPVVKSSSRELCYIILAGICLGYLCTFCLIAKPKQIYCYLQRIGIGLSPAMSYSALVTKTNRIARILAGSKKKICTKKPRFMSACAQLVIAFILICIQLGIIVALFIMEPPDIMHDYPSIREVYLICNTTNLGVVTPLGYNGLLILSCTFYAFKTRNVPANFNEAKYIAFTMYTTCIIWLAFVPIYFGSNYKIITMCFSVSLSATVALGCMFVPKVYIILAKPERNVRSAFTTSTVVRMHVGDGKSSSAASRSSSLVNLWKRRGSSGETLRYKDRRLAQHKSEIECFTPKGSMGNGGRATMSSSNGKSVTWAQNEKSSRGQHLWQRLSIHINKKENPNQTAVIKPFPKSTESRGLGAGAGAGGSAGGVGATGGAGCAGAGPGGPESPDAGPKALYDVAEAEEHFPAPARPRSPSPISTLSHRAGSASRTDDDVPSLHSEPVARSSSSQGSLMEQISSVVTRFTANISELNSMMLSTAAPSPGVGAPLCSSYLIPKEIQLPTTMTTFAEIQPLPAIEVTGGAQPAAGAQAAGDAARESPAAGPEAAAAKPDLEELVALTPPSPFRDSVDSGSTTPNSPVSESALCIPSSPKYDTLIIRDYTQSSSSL

With `O=C(COCc1ccncc1)N1CCN(c2ccc(Cl)cc2)CC1`, in [1], the half-maximal effective concentration (EC50) turned out to be 1300 nM. Moreover, in data set [2], the microsomal CLint was 17 µL/min/mg.
Take `O=C(COCc1ccncc1)N1CCN(c2ccc(F)cc2Cl)CC1`: the Vd in [3] was 3.2 L/kg; in data set [7], 4.8 L/kg. Moreover, the results for the bioavailability in [4] and in [6] were 41% and 37%, respectively. The EC50 in [1] was found to be 550 nM. For the same molecule, the half-life in [5] is 2.9 h; in data set [8], 7.3 h. The clearance is 55 mL/min/kg in data set [9] and 38.5 mL/min/kg in data set [10]. Further, the Kp in data set [11] is 4.6. The microsomal CLint in data set [2] is 29 µL/min/mg. Also, the inhibition constant Ki in data set [12] was 2370 nM.
On to `O=C(COCc1ccncc1)N1CCN(c2ccc(Cl)cc2F)CC1`, for which the EC50 in [1] is 600 nM. Also, in data set [2], the microsomal CLint stood at 38 µL/min/mg.
In the case of `Cc1cc(Cl)ccc1N1CCN(C(=O)COCc2ccncc2)CC1`, in data set [1], the concentration giving a half-maximal response (EC50) was 240 nM. For the same molecule, the microsomal CLint in [2] worked out at 68 µL/min/mg.
Take `O=C(COCc1ccncc1)N1CCN(c2ccc(Cl)cc2Cl)CC1`: in data set [1], the EC50 came out at 180 nM. Also, the intrinsic clearance (microsomal CLint) in data set [2] amounted to 76 µL/min/mg.
In the case of `O=C(COCc1ccncc1)N1CCN(c2ccc(F)cc2F)CC1`, the EC50 in [1] worked out at 4600 nM. Further, the intrinsic metabolic clearance (microsomal CLint) in [2] is 22 µL/min/mg.
For `O=C(COCc1ccncc1)N1CCN(c2cc(Cl)ccn2)CC1`, in that order: 4200 nM and 4 µL/min/mg.
For `O=C(COCc1ccncc1)N1CCC(c2ccc(Cl)cc2)CC1`, in that order: 680 nM and 41 µL/min/mg.
Taken in the same sequence, the figures for `O=C(COCc1ccncc1)N1CCC(c2ccc(F)cc2Cl)CC1` were 370 nM and 56 µL/min/mg.
On to `O=C(COCc1ccncc1)N1CCC(c2ccc(Cl)cc2Cl)CC1`, for which the concentration giving a half-maximal response (EC50) in [1] is 390 nM. The microsomal CLint in data set [2] was 96 µL/min/mg.
For `O=C(COCc1ccncc1)N1CCC(F)(c2ccc(Cl)cc2)CC1`, in that order: 800 nM and 45 µL/min/mg.
Consider `CC1(c2ccc(Cl)cc2)CCN(C(=O)COCc2ccncc2)CC1`, for which the concentration giving a half-maximal response (EC50) in data set [1] amounted to 2100 nM.
The same measure, in the same setting: the result for `O=C(COCc1ccncc1)N1CCC(F)(c2ccc(F)cc2Cl)CC1` reads 6600 nM; that for `Fc1ccc(C2CCN(C(=S)COCc3ccncc3)CC2)c(Cl)c1`, greater than 10600 nM.
Still for that read-out and setting: next, `Clc1ccc(N2CCN(CCOCc3ccccc3)CC2)c(Cl)c1`: greater than 25000 nM; `O=C(CCCc1ccncc1)N1CCN(c2ccc(Cl)cc2Cl)CC1`: 5300 nM.
For `O=C(CNCc1ccncc1)N1CCN(c2ccc(Cl)cc2Cl)CC1`, the 50% effective concentration (EC50) in [1] amounted to 8500 nM.
Same read-out and setting: the result for `CN(CC(=O)N1CCN(c2ccc(Cl)cc2Cl)CC1)Cc1ccncc1` reads greater than 25000 nM.
On to `O=C(CSCc1ccccc1)N1CCN(c2ccc(Cl)cc2Cl)CC1`, for which the EC50 in data set [1] is 7100 nM.
Still for that read-out and setting: the result for `O=C(CSc1ccccc1)N1CCN(c2ccc(Cl)cc2Cl)CC1` reads greater than 25000 nM; that for `C[C@@H](OCc1ccncc1)C(=O)N1CCC(c2ccc(Cl)cc2F)CC1`, greater than 25000 nM.
For the molecule `O=C(COCc1ccccn1)N1CCN(c2ccc(Cl)cc2Cl)CC1`, in data set [1], the EC50 was 310 nM. For the same molecule, the microsomal CLint in data set [2] was 94 µL/min/mg.
For `O=C(COCc1cccnc1)N1CCN(c2ccc(Cl)cc2Cl)CC1`, in that order: 1090 nM and 210 µL/min/mg.
For `O=C(COCc1cnccn1)N1CCN(c2ccc(Cl)cc2Cl)CC1`, in that order: 5200 nM and 4 µL/min/mg.
Consider `O=C(COCc1ccncn1)N1CCN(c2ccc(Cl)cc2Cl)CC1`, for which the EC50 in data set [1] was 2800 nM. Besides, the intrinsic metabolic clearance (microsomal CLint) in [2] worked out at 17 µL/min/mg.
For `O=C(COCc1ncccn1)N1CCN(c2ccc(Cl)cc2Cl)CC1`, in that order: 18000 nM and 16 µL/min/mg.
As for `O=C(COCc1cscn1)N1CCN(c2ccc(Cl)cc2Cl)CC1`, in data set [1], the EC50 came to 290 nM. Further, the microsomal CLint in [2] is 62 µL/min/mg.
Turning to `O=C(COCc1cncs1)N1CCN(c2ccc(Cl)cc2Cl)CC1`, the EC50 in data set [1] stood at 1280 nM. In data set [2], the intrinsic clearance (microsomal CLint) stood at 73 µL/min/mg.
In the case of `O=C(COCc1ccccc1)N1CCN(c2ccccc2)CC1`, the concentration for a half-maximal effect (EC50) in data set [1] came to 7100 nM.
On to `O=C(COCc1nccs1)N1CCN(c2ccc(Cl)cc2Cl)CC1`, for which, in data set [1], the EC50 was greater than 10300 nM. For the same molecule, the microsomal CLint in data set [2] was determined as 80 µL/min/mg.
In the case of `O=C(COCc1cccs1)N1CCN(c2ccc(Cl)cc2Cl)CC1`, in [1], the EC50 amounted to 310 nM. Moreover, the microsomal CLint in [2] came out at 360 µL/min/mg.
With `N#Cc1ccc(COCC(=O)N2CCN(c3ccc(Cl)cc3Cl)CC2)s1`, the EC50 in data set [1] amounted to 210 nM. Besides, the microsomal CLint in data set [2] is 110 µL/min/mg.
For `O=C(COCc1ccccc1)N1CCN(c2ccccc2Cl)CC1`, in that order: 1100 nM and 540 µL/min/mg.
In the case of `O=C(COCc1ccccc1)N1CCN(c2cccc(Cl)c2)CC1`, the EC50 in data set [1] was found to be 6700 nM. For the same molecule, the microsomal CLint in data set [2] was 310 µL/min/mg.
Consider `O=C(COCc1ccccc1)N1CCN(c2ccc(Cl)cc2)CC1`, for which, in data set [1], the half-maximal effective concentration (EC50) was 350 nM. Moreover, the microsomal CLint in data set [2] was 290 µL/min/mg.
Take `O=C(COCc1ccccc1)N1CCN(c2ccc(F)cc2)CC1`: in [1], the EC50 came to 1100 nM. Further, the microsomal CLint in [2] amounted to 110 µL/min/mg.
Taken in the same sequence, the figures for `O=C(COCc1ccccc1)N1CCN(c2ccc(Cl)cc2Cl)CC1` were 1400 nM and 450 µL/min/mg.
For `O=C(COCc1ccccc1)N1CCN(c2ccc(F)cc2F)CC1`, the EC50 in data set [1] turned out to be 300 nM. Moreover, in data set [2], the microsomal CLint stood at 580 µL/min/mg.
Taken in the same sequence, the figures for `O=C(COCc1ccccc1)N1CCN(c2ccc(F)cc2Cl)CC1` were 270 nM and 530 µL/min/mg.
As for `O=C(COCc1ccccc1)N1CCN(c2cc(Cl)ccn2)CC1`, the half-maximal effective concentration (EC50) in data set [1] was 570 nM. Besides, in data set [2], the intrinsic clearance (microsomal CLint) was found to be 130 µL/min/mg.
Consider `O=C(COCc1ccccc1)N1CCN(c2ccncc2)CC1`, for which the EC50 in [1] is greater than 25000 nM.

The record behind these values is ChEMBL document CHEMBL1287773, “4-aryl piperazine and piperidine amides as novel mGluR5 positive allosteric modulators” (Bioorg Med Chem Lett, 2010).
